Results from BindingDB's records for doi:10.1021/jm00111a027 (Merck Sharp & Dohme Research Laboratories, 1991).
Non-standard residues stand in square brackets, D forms with d. Residues, ends and D or L forms follow the SMILES beside them. *: point of attachment. NH(2-Me-nonan-4R-yl) = CCCCC[C@H](CC(C)C)N*; NHCH(iBu)2 = CC(C)CC(CC(C)C)N*; X1 = CC(C)CCOC[C@H](CC(C)C)N*; X11 = CCCCC[C@@H](CC(C)C)N*; Leu(ol) = CC(C)C[C@H](N)CO; X4 = CCCCCC[C@H](CC(C)C)N*; X12 = CCCC[C@H](CC(C)C)N*; X8 = CCCC[C@@H](CC(C)C)N*; X9 = CCC[C@@H](CC(C)C)N*; X3 = COC[C@H](CC(C)C)N*; X6 = CCC[C@H](CC(C)C)N*; Piv = CC(C)(C)C(=O)*; X2 = CCCCC(CCCC)N*; X7 = CCCC(CCC)N*

Target: Gastrin-releasing peptide receptor (Mus musculus, UniProt P21729)
Assay: Compound was evaluated for mitogenic inhibition against Swiss 3T3 murine fibroblast cells.
How it was run: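 Swiss 3T3 monolayers grown to confluence, then serum-starved in serum-free DMEM for 48 h. Antagonist added together with 3 nM N-acetyl-GRP-20-27 amide and 23 nM [3H]thymidine. After a further 48 h, cells detached with trypsin/5 mM EDTA and filter-harvested; [3H]thymidine uptake measured. IC50 is the mean of at least two independent experiments.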

Gastrin-releasing peptide receptor, sequence (P21729 whole entry): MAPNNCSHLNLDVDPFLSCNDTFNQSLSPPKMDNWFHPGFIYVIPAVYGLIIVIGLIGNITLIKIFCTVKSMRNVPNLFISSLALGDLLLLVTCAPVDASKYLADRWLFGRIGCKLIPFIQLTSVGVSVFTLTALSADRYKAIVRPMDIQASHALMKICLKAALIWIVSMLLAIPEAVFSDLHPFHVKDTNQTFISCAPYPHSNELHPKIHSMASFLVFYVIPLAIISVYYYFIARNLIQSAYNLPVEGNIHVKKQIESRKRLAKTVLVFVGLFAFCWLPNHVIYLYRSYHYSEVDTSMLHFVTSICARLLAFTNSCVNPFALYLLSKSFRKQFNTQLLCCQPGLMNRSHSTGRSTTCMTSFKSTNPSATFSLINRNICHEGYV

Row | Structure (SMILES) | IC50
1 | CC(=O)N[C@@H](Cc1c[nH]cn1)C(=O)N[C@@H](Cc1c[nH]c2ccccc12)C(=O)N[C@@H](C)C(=O)N[C@H](C(=O)NCC(=O)N[C@@H](Cc1c[nH]cn1)C(=O)N[C@H](COCCC(C)C)CC(C)C)C(C)C [2-{2-[2-[2-Acetylamino-3-(3H-imidazol-4-yl)-propionylamino]-3-(1H-indol-3-yl)-propionylamino]-propionylamino}-N-({2-(3H-imidazol-4-yl)-1-[3-methyl-1-(3-methyl-butoxymethyl)-butylcarbamoyl]-ethylcarbamoyl}-methyl)-3-methyl-butyramide] (Ac-HWAVGH-X1) | 0.032 µM

Target: not listed separately
Assay: Compound was evaluated for mitogenic inhibition against Swiss 3T3 murine fibroblast cells.

Row | IC50 | Structure (SMILES)
2 | 0.011 µM | CCCCC(CCCC)NC(=O)[C@H](Cc1cnc[nH]1)NC(=O)CNC(=O)[C@@H](NC(=O)[C@H](C)NC(=O)[C@H](Cc1c[nH]c2ccccc12)NC(=O)[C@H](Cc1cnc[nH]1)NC(C)=O)C(C)C [2-{2-[2-[2-Acetylamino-3-(3H-imidazol-4-yl)-propionylamino]-3-(1H-indol-3-yl)-propionylamino]-propionylamino}-N-{[1-(1-butyl-pentylcarbamoyl)-2-(3H-imidazol-4-yl)-ethylcarbamoyl]-methyl}-3-methyl-butyramide] (Ac-HWAVGH-X2)
3 | 0.008 µM | CC(=O)N[C@@H](Cc1cnc[nH]1)C(=O)N[C@@H](Cc1c[nH]c2ccccc12)C(=O)N[C@@H](C)C(=O)N[C@H](C(=O)NCC(=O)N[C@@H](Cc1cnc[nH]1)C(=O)NC(CC(C)C)CC(C)C)C(C)C [2-{2-[2-[2-Acetylamino-3-(3H-imidazol-4-yl)-propionylamino]-3-(1H-indol-3-yl)-propionylamino]-propionylamino}-N-{[2-(3H-imidazol-4-yl)-1-(1-isobutyl-3-methyl-butylcarbamoyl)-ethylcarbamoyl]-methyl}-3-methyl-butyramide] (Ac-HWAVGH-{NHCH(iBu)2})
4 | 0.003 µM | CCCC[C@H](CC(C)C)NC(=O)[C@H](Cc1cnc[nH]1)NC(=O)CNC(=O)[C@@H](NC(=O)[C@H](C)NC(=O)[C@H](Cc1c[nH]c2ccccc12)NC(=O)[C@H](Cc1cnc[nH]1)NC(C)=O)C(C)C [2-{2-[2-[2-Acetylamino-3-(3H-imidazol-4-yl)-propionylamino]-3-(1H-indol-3-yl)-propionylamino]-propionylamino}-N-{[2-(3H-imidazol-4-yl)-1-(1-isobutyl-pentylcarbamoyl)-ethylcarbamoyl]-methyl}-3-methyl-butyramide] (Ac-HWAVGH-X12)

Target: not listed separately
Assay: as above
Remark: another data set of the same source

Row | IC50 | Structure (SMILES)
5 | 0.02 µM | CCOC(=O)[C@H](CC(C)C)NC(=O)[C@H](Cc1c[nH]cn1)NC(=O)CNC(=O)[C@@H](NC(=O)[C@H](C)NC(=O)[C@H](Cc1c[nH]c2ccccc12)NC(=O)[C@H](Cc1c[nH]cn1)NC(C)=O)C(C)C [2-[2-[2-(2-{2-[2-[2-Acetylamino-3-(3H-imidazol-4-yl)-propionylamino]-3-(1H-indol-3-yl)-propionylamino]-propionylamino}-3-methyl-butyrylamino)-acetylamino]-3-(3H-imidazol-4-yl)-propionylamino]-4-methyl-pentanoic acid ethyl ester] (Ac-HWAVGHL-OEt)
6 | 0.0006 µM | CCCCC[C@H](CC(C)C)NC(=O)[C@H](Cc1cnc[nH]1)NC(=O)CNC(=O)[C@@H](NC(=O)[C@H](C)NC(=O)[C@H](Cc1c[nH]c2ccccc12)NC(=O)[C@H](Cc1cnc[nH]1)NC(=O)C(C)(C)C)C(C)C [2-{2-[2-[2-(2,2-Dimethyl-propionylamino)-3-(3H-imidazol-4-yl)-propionylamino]-3-(1H-indol-3-yl)-propionylamino]-propionylamino}-N-{[2-(3H-imidazol-4-yl)-1-(1-isobutyl-hexylcarbamoyl)-ethylcarbamoyl]-methyl}-3-methyl-butyramide] (Piv-HWAVGH-{NH(2-Me-nonan-4R-yl)})
7 | > 0.3 µM | CCOC[C@H](CC(C)C)NC(=O)[C@H](Cc1c[nH]cn1)NC(=O)[C@H](C)NC(=O)[C@@H](NC(=O)[C@H](C)NC(=O)[C@H](Cc1c[nH]c2ccccc12)NC(=O)[C@H](Cc1c[nH]cn1)NC(C)=O)C(C)C [2-{2-[2-[2-Acetylamino-3-(3H-imidazol-4-yl)-propionylamino]-3-(1H-indol-3-yl)-propionylamino]-propionylamino}-N-{1-[1-(1-ethoxymethyl-3-methyl-butylcarbamoyl)-2-(3H-imidazol-4-yl)-ethylcarbamoyl]-ethyl}-3-methyl-butyramide]
8 | 0.3 µM | CC(=O)N[C@@H](Cc1c[nH]cn1)C(=O)N[C@@H](Cc1c[nH]c2ccccc12)C(=O)N[C@@H](C)C(=O)N[C@H](C(=O)NCC(=O)N[C@@H](Cc1c[nH]cn1)C(=O)N[C@H](CO)CC(C)C)C(C)C [2-{2-[2-[2-Acetylamino-3-(3H-imidazol-4-yl)-propionylamino]-3-(1H-indol-3-yl)-propionylamino]-propionylamino}-N-{[1-(1-hydroxymethyl-3-methyl-butylcarbamoyl)-2-(3H-imidazol-4-yl)-ethylcarbamoyl]-methyl}-3-methyl-butyramide] (Ac-HWAVGH[Leu(ol)])
9 | 0.007 µM | CCCCCC[C@H](CC(C)C)NC(=O)[C@H](Cc1cnc[nH]1)NC(=O)CNC(=O)[C@@H](NC(=O)[C@H](C)NC(=O)[C@H](Cc1c[nH]c2ccccc12)NC(=O)[C@H](Cc1cnc[nH]1)NC(C)=O)C(C)C [2-{2-[2-[2-Acetylamino-3-(3H-imidazol-4-yl)-propionylamino]-3-(1H-indol-3-yl)-propionylamino]-propionylamino}-N-{[2-(3H-imidazol-4-yl)-1-(1-isobutyl-heptylcarbamoyl)-ethylcarbamoyl]-methyl}-3-methyl-butyramide] (Ac-HWAVGH-X4)
10 | 0.022 µM | CCCCC[C@@H](CC(C)C)NC(=O)[C@H](Cc1cnc[nH]1)NC(=O)CNC(=O)[C@@H](NC(=O)[C@H](C)NC(=O)[C@H](Cc1c[nH]c2ccccc12)NC(=O)[C@H](Cc1cnc[nH]1)NC(C)=O)C(C)C [2-{2-[2-[2-Acetylamino-3-(3H-imidazol-4-yl)-propionylamino]-3-(1H-indol-3-yl)-propionylamino]-propionylamino}-N-{[2-(3H-imidazol-4-yl)-1-(1-isobutyl-hexylcarbamoyl)-ethylcarbamoyl]-methyl}-3-methyl-butyramide] (Ac-HWAVGH-X11)
11 | 0.004 µM | CCCCC[C@H](CC(C)C)NC(=O)[C@H](Cc1cnc[nH]1)NC(=O)CNC(=O)[C@@H](NC(=O)[C@H](C)NC(=O)[C@H](Cc1c[nH]c2ccccc12)NC(=O)[C@H](Cc1cnc[nH]1)NC(C)=O)C(C)C [2-{2-[2-[2-Acetylamino-3-(3H-imidazol-4-yl)-propionylamino]-3-(1H-indol-3-yl)-propionylamino]-propionylamino}-N-{[2-(3H-imidazol-4-yl)-1-(1-isobutyl-hexylcarbamoyl)-ethylcarbamoyl]-methyl}-3-methyl-butyramide] (Ac-HWAVGH-{NH(2-Me-nonan-4R-yl)})
12 | 0.006 µM | CCCC[C@@H](CC(C)C)NC(=O)[C@H](Cc1c[nH]cn1)NC(=O)CNC(=O)[C@@H](NC(=O)[C@H](C)NC(=O)[C@H](Cc1c[nH]c2ccccc12)NC(=O)[C@H](Cc1c[nH]cn1)NC(C)=O)C(C)C [2-{2-[2-[2-Acetylamino-3-(3H-imidazol-4-yl)-propionylamino]-3-(1H-indol-3-yl)-propionylamino]-propionylamino}-N-{[2-(3H-imidazol-4-yl)-1-(1-isobutyl-pentylcarbamoyl)-ethylcarbamoyl]-methyl}-3-methyl-butyramide] (Ac-HWAVGH-X8)
13 | 0.091 µM | COC[C@H](CC(C)C)NC(=O)[C@H](Cc1c[nH]cn1)NC(=O)CNC(=O)[C@@H](NC(=O)[C@H](C)NC(=O)[C@H](Cc1c[nH]c2ccccc12)NC(=O)[C@H](Cc1c[nH]cn1)NC(C)=O)C(C)C [2-{2-[2-[2-Acetylamino-3-(3H-imidazol-4-yl)-propionylamino]-3-(1H-indol-3-yl)-propionylamino]-propionylamino}-N-{[2-(3H-imidazol-4-yl)-1-(1-methoxymethyl-3-methyl-butylcarbamoyl)-ethylcarbamoyl]-methyl}-3-methyl-butyramide] (Ac-HWAVGH-X3)
14 | 0.08 µM | CCCC(CCC)NC(=O)[C@H](Cc1cnc[nH]1)NC(=O)CNC(=O)[C@@H](NC(=O)[C@H](C)NC(=O)[C@H](Cc1c[nH]c2ccccc12)NC(=O)[C@H](Cc1cnc[nH]1)NC(C)=O)C(C)C [2-{2-[2-[2-Acetylamino-3-(3H-imidazol-4-yl)-propionylamino]-3-(1H-indol-3-yl)-propionylamino]-propionylamino}-N-{[2-(3H-imidazol-4-yl)-1-(1-propyl-butylcarbamoyl)-ethylcarbamoyl]-methyl}-3-methyl-butyramide] (Ac-HWAVGH-X7)
15 | 0.01 µM | CCC[C@H](CC(C)C)NC(=O)[C@H](Cc1cnc[nH]1)NC(=O)CNC(=O)[C@@H](NC(=O)[C@H](C)NC(=O)[C@H](Cc1c[nH]c2ccccc12)NC(=O)[C@H](Cc1cnc[nH]1)NC(C)=O)C(C)C [2-{2-[2-[2-Acetylamino-3-(3H-imidazol-4-yl)-propionylamino]-3-(1H-indol-3-yl)-propionylamino]-propionylamino}-N-{[2-(3H-imidazol-4-yl)-1-(3-methyl-1-propyl-butylcarbamoyl)-ethylcarbamoyl]-methyl}-3-methyl-butyramide] (Ac-HWAVGH-X6)
16 | 0.035 µM | CCC[C@@H](CC(C)C)NC(=O)[C@H](Cc1cnc[nH]1)NC(=O)CNC(=O)[C@@H](NC(=O)[C@H](C)NC(=O)[C@H](Cc1c[nH]c2ccccc12)NC(=O)[C@H](Cc1cnc[nH]1)NC(C)=O)C(C)C [2-{2-[2-[2-Acetylamino-3-(3H-imidazol-4-yl)-propionylamino]-3-(1H-indol-3-yl)-propionylamino]-propionylamino}-N-{[2-(3H-imidazol-4-yl)-1-(3-methyl-1-propyl-butylcarbamoyl)-ethylcarbamoyl]-methyl}-3-methyl-butyramide] (Ac-HWAVGH-X9)
